# Assay results as given in PMC2585982 (Toxicology and applied pharmacology, 2008).
# Values joined by “and” are separate entries in the source; they are usually repeats but may differ in a detail not shown here. Equal values may be shown once.
# What was measured:
# P450 3A11 = test: Liver microsomal P450 3A activity; type: in vivo, mice; settings: mouse, in vivo
# GSTα = test: Western blot of liver cytosol, GSTα protein expression; type: in vivo; settings: SENCAR mice, 35, 70, 150 mg/kg p.o., particularly at the highest doses
# GST (DCNB, GST μ) = test: Liver cytosolic GST activity, DCNB as substrate, after oral dosing of mice; type: in vivo; settings: C57BL/6 mice, 100 mg/kg p.o. 3 days, vs corn oil
# PXR [1] = target: T1, PXR (Mus musculus, UniProt O54915); test: GAL-PXR reporter assay; type: cell-based
# T1 sequence (O54915 143-430 limits assumed): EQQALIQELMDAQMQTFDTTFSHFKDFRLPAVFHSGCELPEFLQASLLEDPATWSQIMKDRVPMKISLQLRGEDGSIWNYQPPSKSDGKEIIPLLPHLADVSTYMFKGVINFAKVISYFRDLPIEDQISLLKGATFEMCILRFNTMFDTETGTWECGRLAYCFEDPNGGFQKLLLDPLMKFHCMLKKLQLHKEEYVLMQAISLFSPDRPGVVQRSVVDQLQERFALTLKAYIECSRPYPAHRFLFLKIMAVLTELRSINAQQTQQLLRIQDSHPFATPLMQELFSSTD
# SXR [2] = target: SXR (Homo sapiens, UniProt O75469); test: SXR-DR3 reporter assay; type: cell-based
# Target sequence in this assay (O75469 whole entry, one chain of several): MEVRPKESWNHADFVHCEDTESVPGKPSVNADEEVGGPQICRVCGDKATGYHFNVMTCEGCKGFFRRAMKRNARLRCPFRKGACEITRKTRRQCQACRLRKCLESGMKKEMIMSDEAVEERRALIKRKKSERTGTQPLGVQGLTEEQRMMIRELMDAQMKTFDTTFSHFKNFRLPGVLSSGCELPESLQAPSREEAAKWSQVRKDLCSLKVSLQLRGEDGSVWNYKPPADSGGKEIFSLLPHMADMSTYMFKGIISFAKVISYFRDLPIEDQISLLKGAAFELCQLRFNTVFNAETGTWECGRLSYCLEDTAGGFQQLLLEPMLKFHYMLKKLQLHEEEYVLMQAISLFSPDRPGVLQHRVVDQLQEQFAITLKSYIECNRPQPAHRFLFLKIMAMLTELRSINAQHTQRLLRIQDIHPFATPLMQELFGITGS
# Cyp2b10 mRNA = test: Northern blot of liver RNA, Cyp2b10 mRNA in CAR; settings: isopimpinellin 150 mg/kg p.o. 24 h, TC 3 mg/kg i.p. 6 h
# P450s 1A1/2 = test: Liver microsomal P450 1A activity; type: in vivo, mice; settings: mouse, in vivo
# PXR LBD and SRC-1 RID = PXR LBD and SRC-1 RID (Mus musculus, UniProt O54915); test: Mammalian two-hybrid assay, Gal-SRC-1 RID + VP-L-PXR in CV-1 cells; type: cell-based; settings: isopimpinellin 50 μM; PCN 10 μM; Figure 7A
# Chain of PXR LBD and SRC-1 RID (Q15788 570-780 partner limits assumed, one chain of several): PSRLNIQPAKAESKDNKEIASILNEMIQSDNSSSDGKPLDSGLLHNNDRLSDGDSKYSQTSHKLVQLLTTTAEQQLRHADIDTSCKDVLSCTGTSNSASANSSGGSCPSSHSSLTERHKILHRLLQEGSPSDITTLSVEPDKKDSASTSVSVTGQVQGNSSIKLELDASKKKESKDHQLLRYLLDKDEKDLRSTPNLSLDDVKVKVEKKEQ
# How it was run: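 Mammalian two-hybrid in CV-1 cells co-transfected with Gal-SRC-1 RID and/or VP-L-PXR, plus MH100-tk-luc reporter and CMX-β-gal. Cells were exposed to compound or solvent control in medium for 18–24 h. Interaction was taken as luciferase activity normalised to β-gal activity; mean ± SD.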
# P450 2B10 = settings: mouse, in vivo
# [3] = target: mCAR-LBD fused to the Gal4 DNA binding domain (Mus musculus, UniProt O35627); test: CAR transfection assay, Gal4-mCAR LBD fusion reporter in HepG2 cells; type: cell-based, murine; settings: HepG2, 4 μM androstanol; 250 nM TC or 0.1–100 μM isopimpinellin, 24 h
# Chain of mCAR-LBD fused to the Gal4 DNA binding domain (O35627 119-358 limits assumed): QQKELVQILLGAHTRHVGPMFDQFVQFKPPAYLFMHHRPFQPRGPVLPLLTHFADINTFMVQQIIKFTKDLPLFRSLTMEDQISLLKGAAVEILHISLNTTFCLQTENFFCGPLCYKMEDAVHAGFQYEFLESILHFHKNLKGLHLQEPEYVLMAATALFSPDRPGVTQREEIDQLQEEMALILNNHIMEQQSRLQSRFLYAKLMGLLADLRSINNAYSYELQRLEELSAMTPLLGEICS
# SXR [4] = target: T2, SXR (Homo sapiens, UniProt O75469); test: GAL-SXR reporter assay; type: cell-based
# T2 sequence (O75469 146-433 limits assumed): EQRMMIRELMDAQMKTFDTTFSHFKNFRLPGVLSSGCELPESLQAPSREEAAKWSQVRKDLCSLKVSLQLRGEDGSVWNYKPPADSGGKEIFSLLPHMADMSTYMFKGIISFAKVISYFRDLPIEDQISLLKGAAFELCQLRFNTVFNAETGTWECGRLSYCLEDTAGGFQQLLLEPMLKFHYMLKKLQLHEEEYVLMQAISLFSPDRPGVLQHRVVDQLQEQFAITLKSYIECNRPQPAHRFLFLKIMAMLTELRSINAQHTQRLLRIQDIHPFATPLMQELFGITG
# GSTa1 mRNA = test: Northern blot of liver RNA, GSTa1 mRNA in CAR; type: in vivo, mice; settings: isopimpinellin 150 mg/kg p.o. 24 h; TC 3 mg/kg i.p. 6 h
# Cyp3a11 mRNA = test: Northern blot of liver RNA, Cyp3a11 mRNA in CAR; settings: isopimpinellin 150 mg/kg p.o. 24 h, TC 3 mg/kg i.p. 6 h
# P450s 2B9/10 = settings: mice treated 3 consecutive days; ref Kleiner et al., 2001; cited from earlier work
# SXR and SRC-1 RID = SXR and SRC-1 RID (Homo sapiens, UniProt O75469); test: Mammalian two-hybrid assay, Gal-SRC-1 RID + VP-L-SXR in CV-1 cells; type: cell-based; settings: isopimpinellin 50 μM, RIF 10 μM
# Chain of SXR and SRC-1 RID (Q15788 570-780 partner limits assumed, one chain of several): as the sequence (Q15788 570-780 partner limits assumed, one chain of several) above
# PXR [5] = target: T3, PXR (Mus musculus, UniProt O54915); test: PXR-DR3 reporter assay; type: cell-based
# T3 sequence (O54915 1-431): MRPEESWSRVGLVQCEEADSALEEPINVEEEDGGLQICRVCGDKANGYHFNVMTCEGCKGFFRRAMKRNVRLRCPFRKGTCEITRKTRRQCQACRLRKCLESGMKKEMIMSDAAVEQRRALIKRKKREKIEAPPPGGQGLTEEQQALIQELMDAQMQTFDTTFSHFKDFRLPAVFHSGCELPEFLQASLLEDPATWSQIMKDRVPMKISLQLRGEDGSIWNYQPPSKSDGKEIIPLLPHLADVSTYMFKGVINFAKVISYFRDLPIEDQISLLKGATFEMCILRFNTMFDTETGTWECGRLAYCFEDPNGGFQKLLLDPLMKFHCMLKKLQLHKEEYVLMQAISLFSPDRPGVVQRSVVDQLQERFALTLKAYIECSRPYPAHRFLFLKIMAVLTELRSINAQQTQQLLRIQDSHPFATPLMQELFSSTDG
# T3 sequence (P19793 1-462 partner): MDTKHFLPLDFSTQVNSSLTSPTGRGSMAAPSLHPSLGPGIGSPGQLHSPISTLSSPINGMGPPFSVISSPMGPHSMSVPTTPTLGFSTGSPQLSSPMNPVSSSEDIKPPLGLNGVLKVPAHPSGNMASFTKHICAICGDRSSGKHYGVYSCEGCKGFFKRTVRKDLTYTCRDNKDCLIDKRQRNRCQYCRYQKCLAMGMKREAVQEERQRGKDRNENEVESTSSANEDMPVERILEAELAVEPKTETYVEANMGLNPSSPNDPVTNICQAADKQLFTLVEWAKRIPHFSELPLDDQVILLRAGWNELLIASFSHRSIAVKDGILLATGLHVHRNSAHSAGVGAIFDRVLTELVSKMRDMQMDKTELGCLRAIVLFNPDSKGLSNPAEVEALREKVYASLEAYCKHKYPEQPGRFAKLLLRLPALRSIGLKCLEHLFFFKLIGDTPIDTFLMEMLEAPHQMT
compound,measurement,setting,value
"COc1c2ccoc2c(OC)c2oc(=O)ccc12 [isopimpinellin, 5,8-dimethoxypsoralen]","P450 3A activity, liver microsomes, dose-response study",P450 3A11,increased
same,"Increase in P450 3A activity (testosterone), liver microsomes","P450 3A11; po, 100 mg/kg",3–4 fold
same,"Hepatic expression of GST α protein, dose-response study",GSTα,greatly increased
same,"GST activity using DCNB as a substrate, liver cytosol","GST (DCNB, GST μ)",highest increase
same,EC50,PXR [1],~17 µM
same,"Max (concentration to reach maximal effect), GAL-PXR","PXR [1]; CV-1 cells, 18–24 h","100,000 nM"
same,EC50,"PXR [1]; ED50, GAL-PXR activation, CV-1 cells, 18–24 h, luciferase normalized by β-gal",18 µM and 17.8 µM
same,"Concentration to reach maximal effect, times higher than PCN",PXR [1]; GAL-PXR reporter system,30 times
same,EC50,SXR [2],39.8 µM
same,"Max (concentration to reach maximal effect), SXR-DR3","SXR [2]; CV-1 cells, full length SXR","100,000 nM"
same,"Induction of hepatic Cyp2b10 mRNA, CAR(−/−) mice",Cyp2b10 mRNA,attenuated
same,"Induction of hepatic Cyp2b10 mRNA, CAR(+/+) mice",Cyp2b10 mRNA; male and female,~ 4 fold
same,"P450 1 activity, liver microsomes, dose-response study",P450s 1A1/2,significant increases
same,Induced interaction of PXR LBD and SRC-1 RID compared to the control,PXR LBD and SRC-1 RID,over 4 fold
same,"Increase in P450 2B9/10 protein expression (optical density), dose-response study",P450 2B10,2–3 fold
same,"P450 2B10 protein levels, dose-response study",P450 2B10,significantly elevated
same,P450 2B10 protein expression (western blot densitometry),"P450 2B10; po, 100 mg/kg",increased
same,Effect on the inhibitory effect of androstanol on Gal4 reporter expression (mCAR-LBD),[3],counteracted
same,EC50,SXR [4],~35 µM
same,"Max (concentration to reach maximal effect), GAL-SXR","SXR [4]; CV-1 cells, 18–24 h","100,000 nM"
same,EC50,"SXR [4]; ED50, GAL-SXR activation, CV-1 cells, 18–24 h, luciferase normalized by β-gal",35.5 µM
same,"Concentration to reach maximal effect, times higher than RIF",SXR [4]; GAL-SXR reporter system,10 times
same,"Increase in hepatic GSTa1 mRNA, female CAR(−/−) mice",GSTa1 mRNA,~ 3 fold
same,"Increase in hepatic GSTa1 mRNA, male CAR(−/−) mice",GSTa1 mRNA,~ 8 fold
same,"Increase in hepatic GSTa1 mRNA, male and female CAR(+/+) mice",GSTa1 mRNA,10–11 fold
same,"Induction of hepatic Cyp3a11 mRNA, CAR(−/−) mice",Cyp3a11 mRNA,still observed
same,"Induction of hepatic Cyp3a11 mRNA, CAR(+/+) mice",Cyp3a11 mRNA; male and female,~ 4 fold
same,Hepatic P450 2B9/10 activity at 1 h after the final dose,P450s 2B9/10,no elevation
same,Increase in hepatic P450 2B9/10 activity at 24 h after the final dose,P450s 2B9/10,100 fold
same,Induced interaction of receptor LBD and SRC-1 (Figure 7B),SXR and SRC-1 RID,~ 2 fold
same,EC50,PXR [5],15.8 µM
same,"Max (concentration to reach maximal effect), PXR-DR3","PXR [5]; CV-1 cells, full length PXR","30,000 nM"
